The values below come from ChEMBL document CHEMBL4699424, “New chemical agents based on adamantane-monoterpene conjugates against orthopoxvirus infections” (RSC Med Chem, 2020).

One may read the CC50 as the concentration that lowers cell viability or growth by half. In general, IC50 refers to the concentration needed to halve the response being measured.

Data set [1] in a line: Cytotoxicity against African green monkey Vero cells assessed as […]. In kind it is cell-based. The note with it: chlorocebus sabaeus. The gist of the method: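 Uninfected Vero monolayers in DMEM with 2% serum, given 8 three-fold compound dilutions starting at 1, 10 or 100 μg ml–1. Cell viability read by neutral red uptake: dye 1.5 h, washes, lysis, OD. CC50, the concentration causing 50% cell death, calculated from OD values.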

Data set [2] relates to Vaccinia virus. The data set is described as follows: Antiviral activity against Vaccinia virus Copenhagen infected in African green monkey Vero cells assessed as reduction in cell survival incubated for 4 days by neutral red dye based colorimetric analysis. The data set is classed as functional, organism-based. The note with it: Orthopoxvirus vaccinia, 96 h.
Data set [3] is described as follows: Selectivity index, ratio of CC50 for African green monkey Vero cells to IC50 for Vaccinia virus Copenhagen infected in African green monkey Vero cells assessed as reduction in cell survival incubated for 4 days by neutral dye based colorimetric analysis. In kind it is toxicity. The note with it: read-out: Ratio CC50/IC50.
The nature of data set [4]: Selectivity index, ratio of CC50 for African green monkey Vero cells to IC50 for Ectromelia virus K-1 infected in African green monkey Vero cells assessed as reduction in cell survival incubated for 4 days by neutral dye based colorimetric analysis. The note with it: read-out: Ratio CC50/IC50. In kind it is toxicity.
The test system of data set [5] is Cowpox virus. The data set is described as follows: Antiviral activity against Cowpox virus Grishak infected in African green monkey Vero cells assessed as reduction in cell survival incubated for 4 days by neutral red dye based colorimetric analysis. In kind it is functional, organism-based. The note with it: 96 h.
Data set [6] in a line: Selectivity index, ratio of CC50 for African green monkey Vero cells to IC50 for Cowpox virus Grishak infected in African green monkey Vero cells assessed as reduction in cell survival incubated for 4 days by neutral dye based colorimetric analysis. The data set is classed as toxicity. The note with it: read-out: Ratio CC50/IC50.
Data set [7] has as its system Ectromelia virus. Nature of the data set: Antiviral activity against Ectromelia virus K-1 infected in African green monkey Vero cells assessed as reduction in cell survival incubated for 4 days by neutral red dye based colorimetric analysis. The note with it: K-1, Vero, 96 h. The data set is classed as functional.
Data set [8] has as its system Vaccinia virus. The data set is described as follows: Antiviral activity against Vaccinia virus. The data set is classed as functional, organism-based. The note with it: Orthopoxvirus vaccinia.
Data set [9] deals with Vaccinia virus. The data set is described as follows: Antiviral activity against Vaccinia virus assessed as reduction in viral reproduction at 2 ug/ml after 3 hrs relative to control. The data set is classed as functional, Orthopoxvirus vaccinia. More on the design: scale not given: the % may be the effect or the level left. The note with it: dose 2 µg/ml.
Data set [10] deals with Vaccinia virus. Nature of the data set: Antiviral activity against Vaccinia virus assessed as reduction in viral reproduction at 2 ug/ml relative to control. Set-up: scale not given: the % may be the effect or the level left. In kind it is functional, Orthopoxvirus vaccinia. The note with it: dose 2 µg/ml.

On to `C=C(C)[C@@H]1CC=C(CNC(=O)C23CC4CC(CC(C4)C2)C3)CC1`, for which, in [1], the CC50 amounted to 319 µM. The IC50 in data set [2] is 12.3 µM. Besides, the selectivity ratio at 96 h in data set [3] turned out to be 26.

As for `CC1(C)[C@H]2CC[C@](C)(C2)[C@H]1NC(=O)C12CC3CC(CC(C3)C1)C2`, the CC50 in data set [1] worked out at 317 µM. Moreover, the IC50 in data set [2] was determined as 14.4 µM. Moreover, in [3], the selectivity ratio at 96 h stood at 22.

In the case of `CC1(C)[C@@H]2CC[C@@]1(CS(=O)(=O)NC1C3CC4CC(C3)CC1C4)C(=O)C2` (some centres undefined), in data set [1], the CC50 came out at 95.8 µM. Also, the IC50 in [2] is 0.6 µM. Besides, the selectivity ratio at 96 h in [3] is 160.

With `CC1(C)[C@H]2CC=C(CCNC(=O)C34CC5CC(CC(C5)C3)C4)[C@@H]1C2`, the selectivity ratio at 96 h is 469 in data set [4], 183 in data set [6] and 417 in [3]. Moreover, the figures for the IC50 in data set [5], in [2] and in data set [7] were 4.1 µM, 1.8 µM and 1.6 µM, respectively. In addition, the CC50 in data set [1] was determined as 750 µM.

As for `CC1=CC[C@H](CCNC(=O)C2C3CC4CC(C3)CC2C4)C1(C)C` (some centres undefined), the CC50 in data set [1] was 317 µM. Besides, the IC50 in data set [2] is 2.6 µM. In data set [3], the selectivity ratio at 96 h came out at 122.

With `CC1(C)[C@H]2CC=C(C(=O)NC3C4CC5CC(C4)CC3C5)[C@@H]1C2` (some centres undefined), the selectivity ratio at 96 h was determined as 477 in data set [4], 113 in data set [6] and 325 in data set [3]. Further, the IC50 in [5] came out at 7.2 µM; in data set [2], 2.5 µM; in data set [7], 1.7 µM. Besides, in [1], the cytotoxic concentration (CC50) came out at 812 µM.

In the case of `CC1CCN(CC(=O)N[C@@H]2C[C@H]3CC[C@]2(C)C3(C)C)CC1`, in data set [8], the IC50 was 2.5 µM.

In turn, `CC1(C)[C@H]2CC[C@]1(C)[C@H](OC(=O)CCN1CCOCC1)C2` came in with an IC50 in data set [8] of 3.5 µM.

Take `CC1(C)[C@H]2CC=C(C(=O)NC34CC5CC(CC(C5)C3)C4)[C@@H]1C2`: in data set [1], the CC50 was 7.9 µM. In addition, the IC50 in data set [2] was found to be 0.7 µM. The selectivity ratio at 96 h in data set [3] was 11.

Take `CC(C)CCCC(C)CCNC(=O)C12CC3CC(CC(C3)C1)C2` (centres undefined): the CC50 in data set [1] was 17.3 µM.

With `O=C(NN1C(=O)C2C3C=CC(C4CC34)C2C1=O)c1ccc(C(F)(F)F)cc1` (centres undefined), in data set [1], the CC50 is 1280 µM. The IC50 in data set [2] is 0.01 µM. In addition, the selectivity ratio at 96 h in [3] was determined as 128000.

Regarding `O=C1Nc2ccccc2/C1=N\NC(=S)NC1C2CC3CC(C2)CC1C3` (centres undefined), in [9], the Activity is on record as 42%.

On to `CC1(C)[C@@H]2CC[C@@]1(CS(=O)(=O)NC13CC4CC(CC(C4)C1)C3)C(=O)C2`, for which, in data set [1], the CC50 is 164 µM. In addition, the IC50 in data set [2] turned out to be 2.3 µM. The selectivity ratio at 96 h in data set [3] is 71.

For `CC(C)=CCCC(C)CC(=O)NC12CC3CC(CC(C3)C1)C2` (centres undefined), the CC50 in data set [1] amounted to 37 µM. For the same compound, the IC50 in data set [2] came out at 3.1 µM. For the same compound, the selectivity ratio at 96 h in [3] was 12.

Consider `CC1(C)[C@H]2CC=C(CCNC(=O)C3C4CC5CC(C4)CC3C5)[C@@H]1C2` (some centres undefined), for which the selectivity ratio at 96 h came out at 39 in data set [4], 30 in data set [6] and 85 in data set [3]. The results for the IC50 in [5], in [2] and in [7] were 12.5 µM, 4.4 µM and 9.5 µM, respectively. For the same compound, in data set [1], the CC50 worked out at 372 µM.

In the case of `CC1(C)[C@@H]2CC[C@@]1(C)[C@H](NC(=O)C13CC4CC(CC(C4)C1)C3)C2`, the CC50 in data set [1] was 317 µM. Also, the IC50 in data set [2] was determined as 10.6 µM. Also, in data set [3], the selectivity ratio at 96 h turned out to be 30.

`CC(C)=CCC/C(C)=C/CNC(=O)C12CC3CC(CC(C3)C1)C2`: the 50% cytotoxic concentration (CC50) in [1] stood at 18.9 µM. Besides, in data set [2], the IC50 is 5.9 µM. For the same compound, in data set [3], the selectivity ratio at 96 h was 3.

Regarding `CC(C)=CCC[C@H](C)CCNC(=O)C12CC3CC(CC(C3)C1)C2`, in [1], the CC50 amounted to 18.1 µM. Further, the half-inhibitory concentration (IC50) in data set [2] amounted to 3.6 µM. The selectivity ratio at 96 h in data set [3] came to 5.

For `CC1(C)[C@H]2CC=C(CNC(=O)C34CC5CC(CC(C5)C3)C4)[C@@H]1C2`, the selectivity ratio at 96 h in data set [4] is 707; in data set [6], 406; in data set [3], 1120. Further, the IC50 in data set [5] is 4.7 µM; in [2] it was 1.7 µM; in data set [7], 2.7 µM. In addition, the CC50 in data set [1] is 1910 µM.

Regarding `CC1(C)[C@H]2CC=C(CNC(=O)C3C4CC5CC(C4)CC3C5)[C@@H]1C2` (some centres undefined), the selectivity ratio at 96 h in data set [4] was found to be 97; in data set [6], 82; in data set [3], 267. Besides, the IC50 in data set [5] was found to be 15 µM; in data set [2], 4.6 µM; in data set [7], 12.6 µM. Further, the CC50 in data set [1] was 1230 µM.

Turning to `CC(C)CCCC(C)CCNC(=O)C1C2CC3CC(C2)CC1C3` (centres undefined), the CC50 in [1] was found to be 13.7 µM. In addition, the IC50 in data set [2] was determined as 2.8 µM. In addition, the selectivity ratio at 96 h in data set [3] worked out at 5.

Regarding `CC(C)=CCCC(C)CC(=O)NC1C2CC3CC(C2)CC1C3` (centres undefined), the CC50 in data set [1] was 330 µM. Further, the IC50 in data set [2] amounted to 14.8 µM. The selectivity ratio at 96 h in data set [3] was 22.

`CC1=CC[C@H](CCNC(=O)C23CC4CC(CC(C4)C2)C3)C1(C)C`: the CC50 in [1] was 317 µM. Further, the IC50 in data set [2] came out at 2.5 µM. In data set [3], the selectivity ratio at 96 h was 126.

For `Nc1ccn(C[C@@H](CO)OCP(=O)(O)O)c(=O)n1` [CIDOFOVIR], in data set [3], the selectivity ratio at 96 h turned out to be 12.

For the compound `CC(C)=CCC/C(C)=C\CNC(=O)C12CC3CC(CC(C3)C1)C2`, the CC50 in data set [1] is 12.9 µM.

As for `O=C(NC12CC3CC(CC(C3)C1)C2)C(c1ccccc1)c1ccccc1`, the Activity in data set [10] was 72%.
